From ChEMBL document CHEMBL3414532 (J Med Chem, 2015)

Tests used:
[1] = test system: Human immunodeficiency virus; assay: Antiviral activity against HIV infected in human HeLa P4/R5 cells pre-incubated for 16 hrs before virus infection and measured 48 hrs post virus infection by fluorescence-based beta-galactosidase detection assay; assay type: functional, organism-based; settings: Human immunodeficiency virus 1, P4/R5
Summary of the method: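 P4R5 indicator cells (expressing CD4, CXCR4, CCR5 and an HIV LTR-driven β-galactosidase reporter) seeded at 5 × 10^3 per well in DMEM/10% FBS with puromycin (0.5 μg/mL). Drug added 16 h before HIV exposure, then 48 h further incubation. Single replication cycle; infection read by fluorescence-based β-galactosidase detection. Highest concentration tested 50 μM; values are averages of two determinations.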

[2] = biological target: T1, Human immunodeficiency virus type 1 reverse transcriptase (Human immunodeficiency virus 1, UniProt Q72547); assay: Inhibition of HIV1 recombinant reverse transcriptase associated catalytically active RNase H domain assessed as reduction in DNA 3' end directed cleavage using HTS-2 RNA/DNA duplex substrate by fluorescence assay
[3] = biological target: T1, Human immunodeficiency virus type 1 reverse transcriptase; assay: Inhibition of HIV1 recombinant reverse transcriptase associated catalytically active RNase H domain assessed as reduction in RNA 5' end directed cleavage using HTS-3 RNA/DNA duplex substrate by fluorescence assay
[4] = biological target: T1, Human immunodeficiency virus type 1 reverse transcriptase; assay: Inhibition of reconstituted HIV1 RNase H using RNA/DNA duplex substrate by fluorescence assay
[5] = biological target: T1, Human immunodeficiency virus type 1 reverse transcriptase; assay: Inhibition of HIV1 recombinant reverse transcriptase polymerase activity using [3H]TTP and poly(rA)-oligo(dT)16 substrate incubated for 20 mins by liquid scintillation spectrometry
Summary of the method: (§1)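 HIV RT (WT or NNRTI-resistant mutant, 10 nM) added to start reaction with 10 μM [3H]-TTP and 40 nM poly(rA)-oligo(dT)16 in 50 mM Tris-HCl pH 7.4, 60 mM KCl, 5 mM MgCl2; 20 min at 37 °C. Quenched with ice-cold 10% TCA/20 mM sodium pyrophosphate, glass-fiber filtered, washed with TCA and ethanol; incorporation counted by scintillation.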

[6] = biological target: Human immunodeficiency virus type 1 integrase (Human immunodeficiency virus 1, UniProt Q7ZJM1); assay: Inhibition of HIV integrase pre-incubated for 10 mins before DNA substrate addition
Summary of the method: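 Strand transfer assay: 1 μM HIV integrase in 10 mM HEPES pH 7.5, 10% glycerol, 10 mM MnCl2, 1 mM DTT, with compound at 0.13–100 μM final in duplicate, preincubated 10 min at 25 °C. Started with biotin/Cy5-labelled oligo duplex, run 30 min at 37 °C, stopped with EDTA. Mean ± SD from at least three experiments.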

[7] = Toxicity against human HeLa P4/R5 cells; assay type: cell-based
[8] = Therapeutic index, ratio of CC50 for human HeLa P4/R5 cells to EC50 for HIV infected in human HeLa P4/R5 cells; assay type: cell-based; settings: read-out: Ratio CC50/EC50
[9] = biological target: T1, Human immunodeficiency virus type 1 reverse transcriptase; assay: Inhibition of HIV1 recombinant reverse transcriptase associated catalytically active RNase H domain assessed as reduction in internal cleavage using HTS-1 RNA/DNA duplex substrate by fluorescence assay
[10] = Inhibition of Moloney murine leukemia virus reverse transcriptase associated RNase H pre-incubated for 10 mins before HTS-1 RNA/DNA duplex substrate addition by fluorescence assay
Summary of the method: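 Preincubated 10 min at room temperature, then started with 100 nM HTS-1 duplex. IC50 at curve midpoint; duplicates, at least two experiments.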

[11] = Inhibition of Escherichia coli RNase H pre-incubated for 10 mins before HTS-1 RNA/DNA duplex substrate addition by fluorescence assay
Summary of the method: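 E. coli RNase H at 4 nM with 6 mM MgCl2 and inhibitor at 1, 7 or 30 μM (2% DMSO final) in 50 mM Tris pH 7.8, 50 mM NaCl. Preincubated 10 min at room temperature, then started with 100 nM HTS-1 (fluorescein/Dabcyl RNA/DNA duplex). IC50 taken at curve midpoint; duplicates, at least two independent experiments.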

[12] = Selectivity index, ratio of IC50 for HIV integrase to IC50 for HIV1 recombinant reverse transcriptase associated catalytically active RNase H-mediated domain internal cleavage activity
Gag-Pol polyprotein = Gag-Pol polyprotein (Moloney murine leukemia virus isolate Shinnick, UniProt P03355); assay: Inhibition of Moloney murine leukemia virus reverse transcriptase polymerase activity using Td100/Pd18 DNA-DNA substrate incubated for 30 mins by fluorescence assay
[13] = biological target: T2, Human immunodeficiency virus type 1 reverse transcriptase (Human immunodeficiency virus 1, UniProt Q72547, Y181C); assay: Inhibition of HIV1 reverse transcriptase Y181C mutant associated RNase H domain activity assessed as reduction in internal cleavage using HTS-1 RNA/DNA duplex substrate by fluorescence assay
[14] = biological target: T2, Human immunodeficiency virus type 1 reverse transcriptase; assay: Inhibition of HIV1 reverse transcriptase Y181C mutant polymerase activity using [3H]TTP and poly(rA)-oligo(dT)16 substrate incubated for 20 mins by liquid scintillation spectrometry; summary of the method: as §1
[15] = biological target: T3, Human immunodeficiency virus type 1 reverse transcriptase (Human immunodeficiency virus 1, UniProt Q72547, K103N/L100I); assay: Inhibition of HIV1 reverse transcriptase L100I/K103N mutant associated RNase H domain activity assessed as reduction in internal cleavage using HTS-1 RNA/DNA duplex substrate by fluorescence assay
[16] = biological target: T3, Human immunodeficiency virus type 1 reverse transcriptase; assay: Inhibition of HIV1 reverse transcriptase L100I/K103N mutant polymerase activity using [3H]TTP and poly(rA)-oligo(dT)16 substrate incubated for 20 mins by liquid scintillation spectrometry; summary of the method: as §1
[17] = biological target: T2, Human immunodeficiency virus type 1 reverse transcriptase; assay: Inhibition of HIV1 reverse transcriptase Y181C mutant associated RNase H domain activity assessed as reduction in reduction in DNA 3' end directed cleavage using HTS-2 RNA/DNA duplex substrate by fluorescence assay
[18] = biological target: T3, Human immunodeficiency virus type 1 reverse transcriptase; assay: Inhibition of HIV1 reverse transcriptase L100I/K103N mutant associated RNase H domain activity assessed as reduction in reduction in DNA 3' end directed cleavage using HTS-2 RNA/DNA duplex substrate by fluorescence assay

Human immunodeficiency virus type 1 integrase, sequence (Q7ZJM1 whole entry): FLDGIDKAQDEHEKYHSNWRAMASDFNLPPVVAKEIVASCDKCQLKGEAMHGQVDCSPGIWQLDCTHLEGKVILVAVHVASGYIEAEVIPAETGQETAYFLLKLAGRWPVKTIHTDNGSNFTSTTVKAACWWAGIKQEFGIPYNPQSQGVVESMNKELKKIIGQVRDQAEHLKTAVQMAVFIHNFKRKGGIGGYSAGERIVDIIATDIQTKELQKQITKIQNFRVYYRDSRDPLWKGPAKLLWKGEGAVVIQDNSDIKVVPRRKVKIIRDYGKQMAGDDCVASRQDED

SMILES | EC50 [1] [nM] | IC50 [2] [nM] | IC50 [3] [nM] | IC50 [4] [nM] | IC50 [5] [nM] | IC50 [6] [nM] | CC50 ([7]; HeLa P4/R5 cells) [nM] | selectivity ratio [8] | IC50 [9] [nM] | IC50 [10] [nM] | IC50 [11] [nM] | CC50 ([7]; p4/r5) [nM] | Ratio IC50 [12] | IC50 (Gag-Pol polyprotein) [nM] | IC50 [13] [nM] | IC50 [14] [nM] | IC50 [15] [nM] | IC50 [16] [nM] | IC50 [17] [nM] | IC50 [18] [nM]
COc1ccc(-c2ccc(Cc3ccc4c(c3)CC(=O)N(O)C4=O)cc2)cc1 | 10000 | – | – | – | – | – | – | – | – | – | – | – | – | – | – | – | – | – | – | –
O=C1Cc2cc(Cc3ccc(-c4ccc(F)cc4F)cc3)ccc2C(=O)N1O | 13000 | 900 | 1400 | 700 | 2000 | > 100000 | > 50000 | > 4 | 1500 | – | – | – | – | – | – | – | – | – | – | –
O=C1Cc2cc(Cc3ccc(-c4ccc(F)cc4)cc3)ccc2C(=O)N1O | 10000 | 4900 | 5000 | 2800 | – | > 100000 | – | – | 5400 | > 30000 | 2900 | – | – | – | – | – | – | – | – | –
O=C1Cc2cc(Cc3ccc(-c4cccs4)cc3)ccc2C(=O)N1O | 13000 | 2000 | 2700 | 700 | 1500 | > 100000 | > 50000 | > 4 | 2700 | – | – | – | – | – | – | – | – | – | – | –
O=C1Cc2cc(Cc3ccc(-c4ccccc4)cc3)ccc2C(=O)N1O | 3000 | 600 | 900 | 500 | – | > 100000 | – | – | 800 | > 30000 | 3400 | 50000 | – | – | – | – | – | – | – | –
NC(=O)c1ccc(-c2ccc(Cc3ccc4c(c3)CC(=O)N(O)C4=O)cc2)cc1 | – | – | – | 1500 | – | – | – | – | – | – | – | – | – | – | – | – | – | – | – | –
O=C1Cc2cc(Cc3ccc(C4CC4)cc3)ccc2C(=O)N1O | – | 800 | 900 | 900 | – | 3800 | – | – | 600 | > 30000 | – | – | – | – | – | – | – | – | – | –
O=C1Cc2cc(Cc3ccc(F)cc3)ccc2C(=O)N1O | 13000 | 800 | 1200 | 500 | 2300 | 36000 | > 50000 | > 4 | 1300 | – | – | – | 28 | – | – | – | – | – | – | –
N#Cc1ccc(-c2ccc(Cc3ccc4c(c3)CC(=O)N(O)C4=O)cc2)cc1 | 13000 | 900 | 900 | 500 | – | > 100000 | > 50000 | – | 900 | > 30000 | 3200 | – | – | – | – | – | – | – | – | –
O=C1Cc2cc(Cc3ccc(-c4ccncc4)cc3)ccc2C(=O)N1O | – | – | – | 800 | – | – | – | – | – | > 30000 | 4000 | – | – | – | – | – | – | – | – | –
CS(=O)(=O)c1ccc(-c2ccc(Cc3ccc4c(c3)CC(=O)N(O)C4=O)cc2)cc1 | – | – | – | – | – | – | – | – | – | > 30000 | 7200 | – | – | – | – | – | – | – | – | –
O=C1Cc2cc(Cc3ccc(Cl)cc3)ccc2C(=O)N1O | – | – | – | – | – | 4400 | – | – | – | > 30000 | – | – | – | – | – | – | – | – | – | –
O=C1Cc2cc(Cc3ccccc3)ccc2C(=O)N1O | – | 1400 | 1100 | 1100 | 1700 | 3800 | – | – | 1300 | > 30000 | 6500 | – | 2.9 | 3200 | – | – | – | – | – | –
NS(=O)(=O)c1ccc(-c2ccc(Cc3ccc4c(c3)CC(=O)N(O)C4=O)cc2)cc1 | – | 500 | 500 | 400 | 500 | 3600 | – | – | 400 | > 30000 | 2500 | – | 9 | 2400 | 200 | 300 | 400 | 200 | 300 | 300
O=C1Cc2cc(Cc3ccc(C(F)(F)F)cc3)ccc2C(=O)N1O | 6200 | 1100 | 2000 | 1200 | – | > 100000 | – | – | 1500 | > 30000 | – | 50000 | – | – | – | – | – | – | – | –
COc1ccc(-c2ccc(Cc3ccc4c(c3)CC(=O)N(O)C4=O)cc2)cc1F | 13000 | 1800 | 1200 | 700 | 1900 | > 100000 | > 50000 | > 4 | 2200 | – | – | – | – | – | – | – | – | – | – | –
